Measurements published in ChEMBL document CHEMBL3739352, “Anticonvulsant activity, crystal structures, and preliminary safety evaluation of N-trans-cinnamoyl derivatives of selected (un)modified aminoalkanols” (Eur J Med Chem, 2016).
Calls of active or inactive are those of the source. The rule behind the calls is not given here.

What was measured:
[1] = system: Mus musculus; assay: Anticonvulsant activity in albino Carworth Farms No.1 mouse assessed as protection against maximal electroshock-induced seizures at 30 mg/kg, ip after 0.5 hrs; format: functional, organism-based
Method in brief: (§1)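 Mouse i.p. screen in Carworth Farms No.1 albino mice at 30, 100 or 300 mg/kg in 0.5% methylcellulose. Testing was at 0.5 and 4 h after injection, by maximal electroshock or by subcutaneous pentetrazol challenge. Scoring was number protected / number used.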

[2] = system: Salmonella typhimurium; assay: Mutagenicity in Salmonella typhimurium TA1535 assessed assessed as mutagenic index at 100 ug/plate by Ames test; format: toxicity, organism-based; conditions: salmonella enterica subsp. enterica serovar typhimurium
[3] = system: Salmonella typhimurium; assay: Mutagenicity in Salmonella typhimurium TA100 assessed as number of revertants at 4 ug/plate by Ames test (reference value: 77 +/-4); format: toxicity, organism-based; conditions: salmonella enterica subsp. enterica serovar typhimurium
Method in brief: (§2)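 Salmonella TA100 preincubation Ames assay: overnight-type 12 h broth culture at 37 °C, compound in DMSO at final 4–1000 per plate, top agar with trace histidine, glucose minimal agar, 48 h at 37 °C. Revertant colonies per plate were counted, with a DMSO negative control and a sodium azide positive control. Three independent repetitions were run.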

[4] = Lipophilicity of the compound using 75% methanol in water at 1 mg/ml by RT-TLC analysis; format: physicochemical; conditions: buffer
Method in brief: (§3)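 Reversed-phase TLC with a methanol–water mobile phase at the stated methanol content (v/v). Compounds were spotted from 1 mg/mL methanol solutions after 1 h chamber saturation and located under UV light. Rf was measured and RM = log(1/Rf − 1) calculated.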

[5] = system: Mus musculus; assay: Anticonvulsant activity in albino Carworth Farms No.1 mouse assessed as protection against maximal electroshock-induced seizures at 100 mg/kg, ip after 0.5 hrs; format: functional, organism-based; method in brief: as §1
[6] = system: Salmonella typhimurium; assay: Mutagenicity in Salmonella typhimurium TA1535 assessed as number of revertants at 20 ug/plate by Ames test (reference value: 10 +/- 3); format: toxicity, organism-based; conditions: salmonella enterica subsp. enterica serovar typhimurium
[7] = system: Mus musculus; assay: Anticonvulsant activity in albino Carworth Farms No.1 mouse assessed as protection against maximal electroshock-induced seizures at 300 mg/kg, ip after 4 hrs; format: functional, organism-based; method in brief: as §1
[8] = system: Salmonella typhimurium; assay: Mutagenicity in Salmonella typhimurium TA100 assessed as number of revertants at 1000 ug/plate by Ames test (reference value: 77 +/-4); format: toxicity, organism-based; conditions: salmonella enterica subsp. enterica serovar typhimurium; method in brief: as §2
[9] = system: Salmonella typhimurium; assay: Mutagenicity in Salmonella typhimurium TA1535 assessed as mutagenic index at 1000 ug/plate by Ames test; format: toxicity, organism-based; conditions: salmonella enterica subsp. enterica serovar typhimurium
[10] = system: Salmonella typhimurium; assay: Mutagenicity in Salmonella typhimurium TA100 assessed as mutagenic index at 500 ug/plate by Ames test; format: toxicity, organism-based; conditions: salmonella enterica subsp. enterica serovar typhimurium
Method in brief: (§4)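 Ames preincubation test. Strain culture was grown 12 h at 37 °C in nutrient broth, then mixed with compound in DMSO (final 4, 20, 100, 500, 1000 per plate) and buffer in top agar with trace histidine. This was plated on glucose minimal agar for 48 h at 37 °C. Mutagenic index = revertants with compound / DMSO control revertants, from three independent repeats.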

[11] = Lipophilicity of the compound using 65% methanol in water at 1 mg/ml by RT-TLC analysis; format: physicochemical; conditions: buffer; method in brief: as §3
[12] = system: Mus musculus; assay: Anticonvulsant activity in albino Carworth Farms No.1 mouse assessed as protection against maximal electroshock-induced seizures at 300 mg/kg, ip after 0.5 hrs; format: functional, organism-based; method in brief: as §1
[13] = system: Mus musculus; assay: Anticonvulsant activity in albino Carworth Farms No.1 mouse assessed as protection against subcutaneous dosed pentetrazol-induced seizures at 30 mg/kg, ip after 0.5 hrs; format: functional, organism-based; method in brief: as §1
[14] = system: Mus musculus; assay: Anticonvulsant activity in albino Carworth Farms No.1 mouse assessed as protection against subcutaneous dosed pentetrazol-induced seizures at 30 mg/kg, ip after 4 hrs; format: functional, organism-based; method in brief: as §1
[15] = Lipophilicity of the compound using 95% methanol in water at 1 mg/ml by RT-TLC analysis; format: physicochemical; conditions: buffer; method in brief: as §3
[16] = system: Salmonella typhimurium; assay: Mutagenicity in Salmonella typhimurium TA1535 assessed as number of revertants at 1000 ug/plate by Ames test (reference value: 10 +/- 3); format: toxicity, organism-based; conditions: salmonella enterica subsp. enterica serovar typhimurium
[17] = system: Salmonella typhimurium; assay: Mutagenicity in Salmonella typhimurium TA98 assessed as mutagenic index at 1000 ug/plate by Ames test; format: toxicity, organism-based; conditions: salmonella enterica subsp. enterica serovar typhimurium
[18] = system: Salmonella typhimurium; assay: Mutagenicity in Salmonella typhimurium TA1535 assessed as number of revertants at 500 ug/plate by Ames test (reference value: 10 +/- 3); format: toxicity, organism-based; conditions: salmonella enterica subsp. enterica serovar typhimurium
[19] = system: Salmonella typhimurium; assay: Mutagenicity in Salmonella typhimurium TA1535 assessed as assessed as mutagenic index at 20 ug/plate by Ames test; format: toxicity, organism-based; conditions: salmonella enterica subsp. enterica serovar typhimurium; method in brief: as §4
[20] = Lipophilicity of the compound using 90% methanol in water at 1 mg/ml by RT-TLC analysis; format: physicochemical; conditions: buffer; method in brief: as §3
[21] = system: Salmonella typhimurium; assay: Mutagenicity in Salmonella typhimurium TA98 assessed as number of revertants at 4 ug/plate by Ames test (reference value: 23 +/- 3); format: toxicity, organism-based; conditions: salmonella enterica subsp. enterica serovar typhimurium
[22] = system: Salmonella typhimurium; assay: Mutagenicity in Salmonella typhimurium TA100 assessed as mutagenic index at 4 ug/plate by Ames test; format: toxicity, organism-based; conditions: salmonella enterica subsp. enterica serovar typhimurium; method in brief: as §4
[23] = system: Salmonella typhimurium; assay: Mutagenicity in Salmonella typhimurium TA1535 assessed as number of revertants at 4 ug/plate by Ames test (reference value: 10 +/- 3); format: toxicity, organism-based; conditions: salmonella enterica subsp. enterica serovar typhimurium
[24] = system: Mus musculus; assay: Neurotoxicity in albino Carworth Farms No.1 mouse at 300 mg/kg, ip after 0.5 hrs by rotarod test; format: toxicity, organism-based; conditions: in vivo
Method in brief: (§5)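 Mice (albino Carworth Farms No.1) were dosed i.p. at 30, 100 or 300 mg/kg in 0.5% methylcellulose. They were tested 0.5 and 4 h later on a 1-inch knurled rod rotating at 6 rpm. Neurotoxicity was scored if a mouse could not stay on the rod for at least 1 min in each of three trials. Results are given as animals toxic/animals tested, with deaths noted.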

[25] = system: Mus musculus; assay: Anticonvulsant activity in albino Carworth Farms No.1 mouse assessed as protection against subcutaneous dosed pentetrazol-induced seizures at 300 mg/kg, ip after 0.5 hrs; format: functional, organism-based; method in brief: as §1
[26] = system: Mus musculus; assay: Neurotoxicity in albino Carworth Farms No.1 mouse at 30 mg/kg, ip after 4 hrs by rotarod test; format: toxicity, organism-based; conditions: in vivo; method in brief: as §5
[27] = system: Mus musculus; assay: Anticonvulsant activity in albino Carworth Farms No.1 mouse assessed as protection against subcutaneous dosed pentetrazol-induced seizures at 100 mg/kg, ip after 0.5 hrs; format: functional, organism-based; method in brief: as §1
[28] = system: Salmonella typhimurium; assay: Mutagenicity in Salmonella typhimurium TA1535 assessed as number of revertants at 100 ug/plate by Ames test (reference value: 10 +/- 3); format: toxicity, organism-based; conditions: salmonella enterica subsp. enterica serovar typhimurium
[29] = system: Mus musculus; assay: Anticonvulsant activity in albino Carworth Farms No.1 mouse assessed as protection against maximal electroshock-induced seizures at 100 mg/kg, ip after 4 hrs; format: functional, organism-based; method in brief: as §1
[30] = system: Mus musculus; assay: Anticonvulsant activity in albino Carworth Farms No.1 mouse assessed as protection against subcutaneous dosed pentetrazol-induced seizures at 100 mg/kg, ip after 4 hrs; format: functional, organism-based; method in brief: as §1
[31] = system: Salmonella typhimurium; assay: Mutagenicity in Salmonella typhimurium TA100 assessed as number of revertants at 500 ug/plate by Ames test (reference value: 77 +/-4); format: toxicity, organism-based; conditions: salmonella enterica subsp. enterica serovar typhimurium; method in brief: as §2
[32] = system: Salmonella typhimurium; assay: Mutagenicity in Salmonella typhimurium TA98 assessed as mutagenic index at 500 ug/plate by Ames test; format: toxicity, organism-based; conditions: salmonella enterica subsp. enterica serovar typhimurium
[33] = system: Mus musculus; assay: Neurotoxicity in albino Carworth Farms No.1 mouse at 30 mg/kg, ip after 0.5 hrs by rotarod test; format: toxicity, organism-based; conditions: in vivo; method in brief: as §5
[34] = system: Mus musculus; assay: Neurotoxicity in albino Carworth Farms No.1 mouse at 300 mg/kg, ip after 4 hrs by rotarod test; format: toxicity, organism-based; conditions: in vivo; method in brief: as §5
[35] = system: Salmonella typhimurium; assay: Mutagenicity in Salmonella typhimurium TA98 assessed as number of revertants at 500 ug/plate by Ames test (reference value: 23 +/- 3); format: toxicity, organism-based; conditions: salmonella enterica subsp. enterica serovar typhimurium

Row | Structure (SMILES) | Activity [1] | Activity_index [2] | Activity [3] | Rm [4] | Activity [5] | Activity [6] | Activity [8] | Activity_index [9] | Activity_index [10] | Rm [11] | Activity [13] | Activity [14] | Rm [15] | Activity [16] | Activity_index [17] | Activity [18] | Activity_index [19] | Rm [20] | Activity [21] | Activity_index [22] | other results
1 | CCC(CO)NC(=O)/C=C/c1ccccc1 (racemic) | inactive | 1.4 | 68 | -0.19 | inactive | 5 | 64 | 1.3 | 0.9 | 0.25 | inactive | inactive | -0.66 | 13 | 0.8 | 13 | 0.5 | -0.55 | 21 | 0.9 | Activity [7]: inactive; Activity [12]: Active; Activity [23]: 11; Activity [24]: Non-toxic; Activity [25]: Active; Activity [26]: Non-toxic; Activity [27]: inactive; Activity [28]: 14; Activity [29]: inactive; Activity [30]: inactive; Activity [31]: 72; Activity_index [32]: 0.9; Activity [33]: Non-toxic; Activity [34]: Non-toxic; Activity [35]: 21
2 | O=C(/C=C/c1ccccc1)N1CCC(O)CC1 | inactive | 0.9 | 70 | -0.19 | Active | 6 | 70 | 0.5 | 0.9 | 0.18 | inactive | inactive | -0.6 | 5 | 0.9 | 8 | 0.6 | -0.48 | 22 | 0.9 | Activity [23]: 5; Activity [25]: Active; Activity [26]: Non-toxic; Activity [27]: inactive; Activity [28]: 9; Activity [29]: inactive; Activity [30]: inactive; Activity [31]: 72; Activity_index [32]: 1; Activity [33]: Non-toxic; Activity [35]: 22
3 | CC(O)CNC(=O)/C=C/c1ccccc1 (racemic) | inactive | 1.2 | 68 | -0.27 | inactive | 13 | 73 | 1.4 | 0.8 | 0.02 | inactive | inactive | -0.69 | 14 | 1 | 14 | 1.3 | -0.58 | 26 | 0.9 | Activity [7]: inactive; Activity [12]: Active; Activity [23]: 12; Activity [24]: Non-toxic; Activity [25]: Active; Activity [26]: Non-toxic; Activity [27]: inactive; Activity [28]: 12; Activity [29]: inactive; Activity [30]: inactive; Activity [31]: 65; Activity_index [32]: 0.9; Activity [33]: Non-toxic; Activity [34]: Non-toxic; Activity [35]: 21
4 | CCC(O)CNC(=O)/C=C/c1ccccc1 (racemic) | inactive | 0.5 | 60 | -0.18 | inactive | 14 | 72 | 0.6 | 0.8 | 0.19 | inactive | inactive | -0.66 | 6 | 1.1 | 7 | 1.4 | -0.52 | 19 | 0.8 | Activity [7]: inactive; Activity [12]: Active; Activity [23]: 9; Activity [24]: Non-toxic; Activity [25]: Active; Activity [26]: Non-toxic; Activity [27]: inactive; Activity [28]: 5; Activity [29]: inactive; Activity [30]: inactive; Activity [31]: 60; Activity_index [32]: 0.7; Activity [33]: Non-toxic; Activity [34]: Non-toxic; Activity [35]: 17
